Results collected from several papers.
Lines come from different studies, so protocols differ.
CHRM4: Muscarinic acetylcholine receptor M4 (CHRM4, Homo sapiens, UniProt P08173)
HRH1: Histamine H1 receptor (HRH1, Homo sapiens, UniProt P35367)

With `CCCCC/C=C\C/C=C\C/C=C\C/C=C\CCCC(=O)OCCN` the Kd was 14 µM (Cytochrome P450 2J2 (CYP2J2, Homo sapiens, UniProt P51589); binding, absorbance).
For `O=C(Nc1cccc(-c2ccn3c(CC4CC4)nnc3c2C(F)(F)F)c1)c1ccc(S(=O)(=O)F)cc1`, the EC50 was > 50.1 µM (Metabotropic glutamate receptor 1 (GRM1, Homo sapiens, UniProt Q13255); calcium signal, agonist).
For `CSCC[C@H](NC(=O)[C@@H](NC(=O)[C@@H](N)Cc1ccc(O)cc1)C(C)C)C(=O)NCC(=O)N[C@@H](Cc1c[nH]cn1)C(=O)O`, the EC50 was 26.8 µM (Melanocortin receptor 5 (Mus musculus, UniProt P41149); reporter gene, agonist).
`Cc1cc(N2CCNCC2)nc2ccccc12` gave a Ki of > 63.1 µM (CHRM4; ligand displacement, radioligand; cell membranes).
The EC50 of `N[C@@H](CCP(=O)(O)O)C(=O)O` is reported as 0.151 µM (Metabotropic glutamate receptor 4 (GRM4, Homo sapiens, UniProt Q14833); calcium signal, agonist).
The Kd of `CC(C)(COP(=O)(O)OP(=O)(O)OC[C@H]1O[C@@H](n2cnc3c(N)ncnc32)[C@H](O)[C@@H]1OP(=O)(O)O)[C@@H](O)C(=O)NCCC(=O)NCCSC(=O)c1ccccc1N` is reported as ~57 µM (pqsD (Pseudomonas aeruginosa, UniProt P20582, C113A); binding, ITC).
For `Fc1ccc([C@@H]2CCNC[C@H]2COc2ccc3c(c2)OCO3)cc1`, the Ki was 10 µM (Beta-1 adrenergic receptor (ADRB1, Homo sapiens, UniProt P08588); ligand displacement, radioligand).
`c1cc(N2CCNCC2)c2cc[nH]c2c1` has a Ki of > 63.1 µM (CHRM4; ligand displacement, radioligand; cell membranes).
For `CC[C@H](C)[C@H](NC(=O)[C@H](CS)NC(=O)[C@H](CCC(N)=O)NC(=O)[C@H](CC(C)C)NC(=O)[C@H](CCCCN)NC(=O)[C@H](CCCNC(=N)N)NC(=O)[C@H](C)NC(=O)[C@@H](NC(=O)[C@H](CCC(N)=O)NC(=O)[C@@H](NC(=O)[C@H](CCC(=O)O)NC(=O)[C@H](C)NC(=O)[C@H](CCC(N)=O)NC(=O)[C@H](Cc1c[nH]cn1)NC(=S)Nc1ccc2c(c1)C(=O)OC21c2ccc(O)cc2Oc2cc(O)ccc21)C(C)C)[C@@H](C)CC)C(=O)N[C@@H](C)C(=O)N[C@@H](CC(=O)O)C(=O)N[C@@H](CCC(N)=O)C(=O)N[C@@H](Cc1ccccc1)C(=O)N[C@@H](Cc1c[nH]cn1)C(=O)N[C@@H](CCCNC(=N)N)C(=O)N[C@@H](CC(C)C)C(=O)N[C@@H](Cc1c[nH]cn1)C(=O)N[C@H](C(=O)N[C@@H](CCC(N)=O)C(=O)N[C@@H](CCC(N)=O)C(=O)O)C(C)C`, the Kd was 49 µM (Induced myeloid leukemia cell differentiation protein Mcl-1 (MCL1, Homo sapiens, UniProt Q07820, R263A); cell-free assay, FP).
For `NC(N)=NCCC[C@H](NC(=O)OCc1ccccc1)C(=O)O`, the Ki was 1230 µM (Serine protease 1 (PRSS1, Bos taurus, UniProt P00760); enzyme activity, inhibitor, absorbance; pH 7.2).
`CC(C)C[C@H](NC(=O)[C@H](CCCCN)NC(=O)[C@@H]1CCCN1C(=O)[C@@H](N)CCCNC(=N)N)C(=O)N[C@@H](CCCCN)C(=O)O` has a Ki of > 10 µM (HRH1; cell-free assay, radioligand).
The Ki of `OC(c1ccc(F)cc1)C(F)(F)CCN1CCC(O)(c2ccc(Cl)cc2)CC1` (racemic) is reported as 0.408 µM (HRH1; cell-free assay, radioligand).
The Ki of `CC[C@H](C)[C@H](NC(=O)[C@H](CCCNC(=N)N)NC(=O)[C@H](CC(C)C)NC(=O)[C@@H](N)Cc1ccccc1)C(=O)N[C@@H](CCCNC(=N)N)C(=O)N1CCC[C@H]1C(=O)N[C@@H](CCCCN)C(=O)O` is reported as > 10 µM (HRH1; cell-free assay, radioligand).
`CNc1nc2cc(OCCCCN3CCN(c4cccc(Cl)c4Cl)CC3)ccc2s1` gave a Ki of 0.056 µM (HRH1; ligand displacement, radioligand).
`Nc1cccc2cc3ccccc3cc12` gave a Kd of 9 µM (Ferritin light chain (FTL, Equus caballus, UniProt P02791); binding, fluorescence).
